Measured values from ChEMBL document CHEMBL1157912, “Impact of nature and length of linker incorporated in agonists on toll-like receptor 9-mediated immune responses” (J Med Chem, 2010).

Assays:
[1] = target: T1, Toll-like receptor 9 (Homo sapiens) (UniProt Q9NR96); assay: Induction of TLR9-mediated immune stimulation in human PBMC assessed as IL12 production at 10 ug/ml after 24 hrs by luminex multiplex assay (RVb = 0.00 ng/ml)
T1 sequence (whole entry): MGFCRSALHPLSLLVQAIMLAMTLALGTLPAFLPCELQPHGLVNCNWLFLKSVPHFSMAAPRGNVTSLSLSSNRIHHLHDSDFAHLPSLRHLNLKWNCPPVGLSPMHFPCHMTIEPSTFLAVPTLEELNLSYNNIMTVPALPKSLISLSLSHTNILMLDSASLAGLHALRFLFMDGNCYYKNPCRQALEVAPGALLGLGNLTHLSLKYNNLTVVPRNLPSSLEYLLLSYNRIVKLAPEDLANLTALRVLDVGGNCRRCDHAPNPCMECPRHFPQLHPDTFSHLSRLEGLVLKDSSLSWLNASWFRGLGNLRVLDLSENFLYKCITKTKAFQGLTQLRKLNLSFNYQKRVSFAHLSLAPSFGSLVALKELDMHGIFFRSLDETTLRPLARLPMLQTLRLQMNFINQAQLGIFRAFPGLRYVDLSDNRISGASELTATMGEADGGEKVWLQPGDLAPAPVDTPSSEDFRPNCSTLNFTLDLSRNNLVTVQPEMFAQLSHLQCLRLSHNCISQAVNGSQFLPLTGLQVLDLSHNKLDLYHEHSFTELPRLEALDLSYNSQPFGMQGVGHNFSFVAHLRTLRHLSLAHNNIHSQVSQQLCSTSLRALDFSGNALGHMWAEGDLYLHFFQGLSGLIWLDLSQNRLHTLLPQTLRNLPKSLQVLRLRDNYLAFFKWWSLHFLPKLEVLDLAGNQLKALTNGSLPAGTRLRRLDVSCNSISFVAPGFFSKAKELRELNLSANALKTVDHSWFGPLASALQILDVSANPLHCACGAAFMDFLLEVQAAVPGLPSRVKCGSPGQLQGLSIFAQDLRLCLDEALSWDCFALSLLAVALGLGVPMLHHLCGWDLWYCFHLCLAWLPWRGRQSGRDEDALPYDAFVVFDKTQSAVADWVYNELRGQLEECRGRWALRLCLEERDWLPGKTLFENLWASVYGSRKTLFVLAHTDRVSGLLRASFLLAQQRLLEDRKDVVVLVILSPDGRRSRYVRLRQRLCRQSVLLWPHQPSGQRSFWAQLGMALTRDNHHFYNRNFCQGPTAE

[2] = target: T2, Toll-like receptor 9 (Mus musculus) (UniProt Q9EQU3); assay: Induction of TLR9-mediated IL6 production in C57BL/6 mouse spleen cells after 24 hrs by ELISA; assay type: cell-based
T2 sequence (whole entry): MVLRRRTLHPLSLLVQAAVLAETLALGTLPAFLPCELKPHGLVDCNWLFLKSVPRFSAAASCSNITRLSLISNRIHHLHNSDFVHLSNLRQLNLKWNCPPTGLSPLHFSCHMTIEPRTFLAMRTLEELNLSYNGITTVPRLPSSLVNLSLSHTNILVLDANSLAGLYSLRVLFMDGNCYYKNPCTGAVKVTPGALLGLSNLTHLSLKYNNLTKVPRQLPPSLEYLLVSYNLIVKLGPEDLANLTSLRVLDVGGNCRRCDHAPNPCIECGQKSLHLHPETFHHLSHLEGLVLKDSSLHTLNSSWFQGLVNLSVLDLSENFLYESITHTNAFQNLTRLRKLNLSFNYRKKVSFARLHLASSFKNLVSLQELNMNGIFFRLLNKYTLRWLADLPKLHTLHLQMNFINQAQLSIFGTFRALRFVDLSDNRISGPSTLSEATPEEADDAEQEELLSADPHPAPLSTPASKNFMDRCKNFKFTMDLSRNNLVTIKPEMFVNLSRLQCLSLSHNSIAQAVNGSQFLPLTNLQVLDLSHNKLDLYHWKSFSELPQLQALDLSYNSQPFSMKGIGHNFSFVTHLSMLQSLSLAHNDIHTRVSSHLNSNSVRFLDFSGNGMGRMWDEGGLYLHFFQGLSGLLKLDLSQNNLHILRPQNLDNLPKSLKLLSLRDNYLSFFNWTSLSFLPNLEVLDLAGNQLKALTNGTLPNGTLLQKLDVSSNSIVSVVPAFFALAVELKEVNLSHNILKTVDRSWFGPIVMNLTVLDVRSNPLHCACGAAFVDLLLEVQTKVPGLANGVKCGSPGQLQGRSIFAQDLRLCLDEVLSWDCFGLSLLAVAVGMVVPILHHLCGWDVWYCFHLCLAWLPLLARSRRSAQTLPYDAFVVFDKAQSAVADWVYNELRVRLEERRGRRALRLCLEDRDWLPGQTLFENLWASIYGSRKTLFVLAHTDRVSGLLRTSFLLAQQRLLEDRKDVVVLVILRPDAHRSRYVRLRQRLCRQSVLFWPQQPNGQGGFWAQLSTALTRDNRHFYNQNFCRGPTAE
Summary of the method: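 C57BL/6 mouse spleen cells were cultured with agonists at 0.1, 0.3, 1, 3 and 10 μg/mL for 24 h. Secreted IL-12 and IL-6 in the supernatants were measured by ELISA. Values are averages of triplicate wells from one representative of at least two independent experiments.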

[3] = target: T1, Toll-like receptor 9 (Homo sapiens); assay: Induction of TLR9-mediated immune stimulation in human PBMC assessed as RANTES production at 10 ug/ml after 24 hrs by luminex multiplex assay (RVb = 0.05 +/- 0.04 ng/ml)
[4] = target: T1, Toll-like receptor 9 (Homo sapiens); assay: Induction of TLR9-mediated immune stimulation in human PBMC assessed as IL1Ralpha production at 10 ug/ml after 24 hrs by luminex multiplex assay (RVb = 0.12 +/- 0.03 ng/ml)
[5] = target: T1, Toll-like receptor 9 (Homo sapiens); assay: Induction of TLR9-mediated immune stimulation in human PBMC assessed as IL2R production at 10 ug/ml after 24 hrs by luminex multiplex assay (RVb = 0.02 +/- 0.01 ng/ml)
[6] = target: T1, Toll-like receptor 9 (Homo sapiens); assay: Induction of TLR9-mediated immune stimulation in human PBMC assessed as MIP1beta production at 2 ug/ml after 24 hrs by luminex multiplex assay (RVb = 0.03 +/- 0.02 ng/ml)
[7] = target: T1, Toll-like receptor 9 (Homo sapiens); assay: Induction of TLR9-mediated immune stimulation in human PBMC assessed as MIP1alpha production at 2 ug/ml after 24 hrs by luminex multiplex assay (RVb = 0.01 ng/ml)
[8] = target: T1, Toll-like receptor 9 (Homo sapiens); assay: Induction of TLR9-mediated immune stimulation in human PBMC assessed as RANTES production at 2 ug/ml after 24 hrs by luminex multiplex assay (RVb = 0.05 +/- 0.04 ng/ml)
[9] = target: T1, Toll-like receptor 9 (Homo sapiens); assay: Induction of TLR9-mediated human B cell proliferation assessed as [3H]thymidine uptake after 56 hrs by scintillation counting
Summary of the method: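 B cells were purified from human PBMCs (healthy volunteers), about 1 × 10⁵ cells, and stimulated with various agonist concentrations for 56 h. Cells were then pulsed with 0.75 μCi [³H]-thymidine and harvested 16 h later. Incorporation was counted by scintillation and reported as cpm.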

[10] = target: T1, Toll-like receptor 9 (Homo sapiens); assay: Induction of TLR9-mediated immune stimulation in human PBMC assessed as IP10 production at 2 ug/ml after 24 hrs by luminex multiplex assay (RVb = 0.00 ng/ml)

Activity [1] [ng/mL] | Activity [2] | Activity [3] [ng/mL] | Activity [4] [ng/mL] | Activity [5] [ng/mL] | Activity [6] [ng/mL] | Activity [7] [ng/mL] | Activity [8] [ng/mL] | Activity [9] | Activity [10] [ng/mL] | Compound
0.2 | Dose-dependent effect | 2.13 | 97.2 | 0.28 | 0.13 | 0.05 | 0.93 | Dose-dependent effect | 0.03 | Cc1cn([C@H]2C[C@H](O[C@H]3C[C@@H](O)C[C@@H](OP(=O)(S)O[C@H]4C[C@H](n5cc(C)c(=O)[nH]c5=O)O[C@@H]4COP(=O)(S)O[C@H]4[C@@H](O)[C@H](n5ccc(N)nc5=O)O[C@@H]4COP(=O)(S)O[C@H]4C[C@H](n5cc(C)c(=O)[nH]c5=O)O[C@@H]4COP(=O)(S)O[C@H]4C[C@H](n5cc(C)c(=O)[nH]c5=O)O[C@@H]4COP(=O)(S)O[C@H]4C[C@H](n5ccc6c(=O)[nH]c(N)nc65)O[C@@H]4COP(=O)(S)O[C@H]4[C@@H](O)[C@H](n5ccc(N)nc5=O)O[C@@H]4COP(=O)(S)O[C@H]4C[C@H](n5cc(C)c(=O)[nH]c5=O)O[C@@H]4COP(=O)(S)O[C@H]4[C@@H](O)[C@H](n5cnc6c(=O)[nH]c(N)nc65)O[C@@H]4COP(=O)(S)O[C@H]4C[C@H](n5cc(C)c(=O)[nH]c5=O)O[C@@H]4COP(=O)(S)O[C@H]4[C@@H](O)[C@H](n5ccc(N)nc5=O)O[C@@H]4COP(=O)(S)O[C@H]4C[C@H](n5cc(C)c(=O)[nH]c5=O)O[C@@H]4CO)C3)[C@@H](COP(=O)(S)O[C@H]3[C@@H](O)[C@H](n4ccc(N)nc4=O)O[C@@H]3COP(=O)(S)O[C@H]3C[C@H](n4cc(C)c(=O)[nH]c4=O)O[C@@H]3COP(=O)(S)O[C@H]3C[C@H](n4cc(C)c(=O)[nH]c4=O)O[C@@H]3COP(=O)(S)O[C@H]3C[C@H](n4ccc5c(=O)[nH]c(N)nc54)O[C@@H]3COP(=O)(S)O[C@H]3[C@@H](O)[C@H](n4ccc(N)nc4=O)O[C@@H]3COP(=O)(S)O[C@H]3C[C@H](n4cc(C)c(=O)[nH]c4=O)O[C@@H]3COP(=O)(S)O[C@H]3[C@@H](O)[C@H](n4cnc5c(=O)[nH]c(N)nc54)O[C@@H]3COP(=O)(S)O[C@H]3C[C@H](n4cc(C)c(=O)[nH]c4=O)O[C@@H]3COP(=O)(S)O[C@H]3[C@@H](O)[C@H](n4ccc(N)nc4=O)O[C@@H]3COP(=O)(S)O[C@H]3C[C@H](n4cc(C)c(=O)[nH]c4=O)O[C@@H]3CO)O2)c(=O)[nH]c1=O (stereo not given in full)
0.2 | Dose-dependent effect | 0.98 | 29.6 | 0.12 | 0.81 | 0.16 | 0.69 | Dose-dependent effect | 0.79 | Cc1cn([C@H]2C[C@H](OCC[C@H](O)COP(=O)(S)O[C@H]3C[C@H](n4cc(C)c(=O)[nH]c4=O)O[C@@H]3COP(=O)(S)O[C@H]3[C@@H](O)[C@H](n4ccc(N)nc4=O)O[C@@H]3COP(=O)(S)O[C@H]3C[C@H](n4cc(C)c(=O)[nH]c4=O)O[C@@H]3COP(=O)(S)O[C@H]3C[C@H](n4cc(C)c(=O)[nH]c4=O)O[C@@H]3COP(=O)(S)O[C@H]3C[C@H](n4ccc5c(=O)[nH]c(N)nc54)O[C@@H]3COP(=O)(S)O[C@H]3[C@@H](O)[C@H](n4ccc(N)nc4=O)O[C@@H]3COP(=O)(S)O[C@H]3C[C@H](n4cc(C)c(=O)[nH]c4=O)O[C@@H]3COP(=O)(S)O[C@H]3[C@@H](O)[C@H](n4cnc5c(=O)[nH]c(N)nc54)O[C@@H]3COP(=O)(S)O[C@H]3C[C@H](n4cc(C)c(=O)[nH]c4=O)O[C@@H]3COP(=O)(S)O[C@H]3[C@@H](O)[C@H](n4ccc(N)nc4=O)O[C@@H]3COP(=O)(S)O[C@H]3C[C@H](n4cc(C)c(=O)[nH]c4=O)O[C@@H]3CO)[C@@H](COP(=O)(S)O[C@H]3[C@@H](O)[C@H](n4ccc(N)nc4=O)O[C@@H]3COP(=O)(S)O[C@H]3C[C@H](n4cc(C)c(=O)[nH]c4=O)O[C@@H]3COP(=O)(S)O[C@H]3C[C@H](n4cc(C)c(=O)[nH]c4=O)O[C@@H]3COP(=O)(S)O[C@H]3C[C@H](n4ccc5c(=O)[nH]c(N)nc54)O[C@@H]3COP(=O)(S)O[C@H]3[C@@H](O)[C@H](n4ccc(N)nc4=O)O[C@@H]3COP(=O)(S)O[C@H]3C[C@H](n4cc(C)c(=O)[nH]c4=O)O[C@@H]3COP(=O)(S)O[C@H]3[C@@H](O)[C@H](n4cnc5c(=O)[nH]c(N)nc54)O[C@@H]3COP(=O)(S)O[C@H]3C[C@H](n4cc(C)c(=O)[nH]c4=O)O[C@@H]3COP(=O)(S)O[C@H]3[C@@H](O)[C@H](n4ccc(N)nc4=O)O[C@@H]3COP(=O)(S)O[C@H]3C[C@H](n4cc(C)c(=O)[nH]c4=O)O[C@@H]3CO)O2)c(=O)[nH]c1=O (stereo not given in full)
